# In PubChem BioAssay AID493239 (Broad Institute, 2011):
# Values joined by “and” are separate entries in the source; they are usually repeats but may differ in a detail not shown here. Equal values may be shown once. Active and inactive are the calls of the source.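 The calls were made as follows: active = fitted curve crosses 40% activation at or below the top valid dose tested for that sample; inconclusive = flat fit between 30 and 70% activation, or poor fit; inactive = the rest, including activity in the opposite direction.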
# Tested on: not listed separately
# Assay: GFP-HIF1alpha nuclear accumulation inducers, dose response, orthogonal assay for HIF pathway activator project, imaging, U2OS, high content, dry powder, set 3 (AID 493239)
# Settings: U2OS GFP-HIF1alpha nuclear intensity imaging; at 38 µM (top of the series)
# Method in brief: (§1)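 Assay system: U2OS cells carrying GFP-HIF1alpha / Benchmarks: Desferrioxamine positive control / Replicates: duplicates / Incubation: 24 h compound treatment at 37 °C / Medium: phenol red-free DMEM with 10% fetal bovine serum / Detection: fluorescence imaging at 10X of formaldehyde-fixed, DAPI-counterstained cells / Compound: 8 concentrations, 3-fold steps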
row,SMILES,activation
1,Cc1ccccc1CNC(=O)c1cc(-c2ccccc2)on1,6.92% (inactive)
2,O=C(c1cc(-c2ccccc2)on1)N1CCN(c2ccncc2)CC1,14% (inactive)
3,O=C(NCCN1CCOCC1)c1cc(-c2ccccc2)on1,248% (inactive)
4,Cc1cccc(CNC(=O)c2cc(-c3ccccc3)on2)c1,12.7% (inactive)
5,O=C(Nc1ncc(-c2ccccc2)o1)c1cc(-c2ccccc2)on1,4.26% (inactive)
6,O=C(Nc1cnc2ccccc2c1)c1cc(-c2ccccc2)on1,8.34% (inactive)
7,Oc1ccc(CN2CCC(Cc3ccccc3)CC2)c2cccnc12,592% (inactive)
8,O=C(NC1Cc2ccccc2C1)c1cc(-c2ccccc2)on1,7.61% (inactive)
9,O=C(Nc1nnc(-c2ccccc2)s1)c1cc(-c2ccccc2)on1,-0.414% (inactive)
10,O=C(c1cc(-c2ccccc2)on1)N1CCC(N2CCCC2)CC1,5.78% (inactive)
11,COc1ccccc1N1CCN(Cc2ccc(O)c3ncccc23)CC1,219% (inactive)
12,Cc1ccc(CNC(=O)c2cc(-c3ccccc3)on2)cc1,0.663% (inactive)
13,O=C(c1cc(-c2ccccc2)on1)N1CCC(N2CCOCC2)CC1,-3.94% (inactive)
14,O=C(c1cc(-c2ccccc2)on1)N1CCC(CO)CC1,8.11% (inactive)
15,CN1CCN(C(=O)c2cc(-c3ccccc3)on2)CC1,-3.79% (inactive)
16,O=C(Nc1ccc2ccccc2n1)c1cc(-c2ccccc2)on1,0.342% (inactive)
17,Cc1cccc(NC(=O)c2cc(-c3ccccc3)on2)n1,7.71% (inactive)
18,Cn1c(NC(=O)c2cc(-c3ccccc3)on2)nc2ccccc21,-0.603% (inactive)
19,O=C(c1cc(-c2ccccc2)on1)N1CCc2cccnc21,0.25% (inactive)
20,O=C(NCc1ccccc1)c1cc(-c2ccccc2)on1,-3.06% (inactive)
21,O=C(Nc1nc(-c2ccccc2)cs1)c1cc(-c2ccccc2)on1,0.096% (inactive)

# Tested on: U2OS GFP-HIF1alpha nuclear intensity imaging
# Assay: as above
# Settings: not given
# Method in brief: as §1
row,SMILES,AC40
1,O=C(Nc1ncc2ccccc2n1)c1cc(-c2ccccc2)on1,32.3 µM
2,CC(C)(C)OC(=O)N1CCN(Cc2ccc(O)c3ncccc23)CC1,> 38 µM (inactive)
3,CC(C)(C)CCNC(=O)c1cc(-c2ccccc2)on1,18 µM
4,CCCCNC(=O)c1cc(-c2ccccc2)on1,5.94 µM
5,O=C(NCCN1CCCCC1)c1cc(-c2ccccc2)on1,> 38 µM (inactive)
6,Cc1ccccc1CNc1nc(-c2ccccn2)nnc1-c1ccccc1,1.14 µM
7,c1ccc(-c2nnc(-c3ccccn3)nc2NCc2ccccn2)cc1,6.35 µM
8,Cc1ccc(NC(=O)c2cc(-c3ccccc3)on2)cn1,> 38 µM (inactive)
9,c1ccc(-c2cnc(Nc3nc(-c4ccccn4)nnc3-c3ccccc3)s2)cc1,9.91 µM
10,OCC1CCN(Cc2ccc(O)c3ncccc23)CC1,4.02 µM
11,C[C@H](Nc1nc(-c2ccccn2)nnc1-c1ccccc1)C1CCCCC1,0.866 µM
12,c1ccc(-c2nnc(-c3ccccn3)nc2NCCc2ccccn2)cc1,4.57 µM
13,CN(C)CCNC(=O)c1cc(-c2ccccc2)on1,> 38 µM (inactive)
14,O=C(Nc1nc2ccccc2s1)c1cc(-c2ccccc2)on1,20.1 µM
15,c1ccc(-c2nnc(-c3ccccn3)nc2NCc2cccnc2)cc1,3.21 µM
16,CC(Nc1nc(-c2ccccn2)nnc1-c1ccccc1)c1ccccc1 (configuration not stated),1.48 µM
17,c1ccc(-c2nnc(-c3ccccn3)nc2Nc2cnc3ccccc3n2)cc1,3.16 µM
18,C=CCNc1nc(-c2ccccn2)nnc1-c1ccccc1,5.24 µM
19,c1ccc(-c2nnc(-c3ccccn3)nc2N2CCC(N3CCOCC3)CC2)cc1,3.85 µM
20,c1ccc(-c2csc(Nc3nc(-c4ccccn4)nnc3-c3ccccc3)n2)cc1,0.88 µM
21,c1ccc(-c2nnc(-c3ccccn3)nc2N2CCC(c3ccccc3)C2)cc1 (configuration not stated),0.353 µM
22,Oc1ccc(CNC2Cc3ccccc3C2)c2cccnc12,4.22 µM

row,SMILES,AC40
1,CC(C)(C)CCNc1nc(-c2ccccn2)nnc1-c1ccccc1,0.77 µM and 0.585 µM
2,c1ccc(-c2nnc(-c3ccccn3)nc2N2CCN(c3ccncc3)CC2)cc1,5.44 µM
3,c1ccc(CNc2nc(-c3ccccn3)nnc2-c2ccccc2)cc1,2.07 µM
4,CN(C)c1nc(-c2ccccn2)nnc1-c1ccccc1,11.6 µM
5,Oc1ccc(CN2CCC3CCCCC3C2)c2cccnc12 (configuration not stated),5.44 µM
6,O=C(NCC1CCCCC1)c1cc(-c2ccccc2)on1,> 38 µM (inactive)
7,c1ccc(-c2nnc(-c3ccccn3)nc2NCC2CCCCC2)cc1,1.13 µM
8,Clc1cccc(CNc2nc(-c3ccccn3)nnc2-c2ccccc2)c1,0.651 µM
9,CC(C)(C)c1ccc(CNc2nc(-c3ccccn3)nnc2-c2ccccc2)cc1,0.169 µM
10,COc1ccc(CNc2nc(-c3ccccn3)nnc2-c2ccccc2)cc1,1.15 µM
11,C[C@@H](Nc1nc(-c2ccccn2)nnc1-c1ccccc1)C1CCCCC1,0.515 µM
12,CN1CCN(c2nc(-c3ccccn3)nnc2-c2ccccc2)CC1,8.8 µM
13,Cc1cccc(Nc2nc(-c3ccccn3)nnc2-c2ccccc2)n1,2.98 µM
14,Cn1c(-c2ccccc2)cnc1NC(=O)c1cc(-c2ccccc2)on1,> 38 µM (inactive)
15,CC1CN(Cc2ccc(O)c3ncccc23)CC(C)O1 (configuration not stated),18.6 µM
16,O=C(NC1CCc2ccccc2C1)c1cc(-c2ccccc2)on1 (configuration not stated),> 38 µM (inactive)
17,c1ccc(-c2nnc(-c3ccccn3)nc2N2CCC(C3CCCCC3)C2)cc1 (configuration not stated),0.24 µM
18,c1ccc(-c2ccc(CNc3nc(-c4ccccn4)nnc3-c3ccccc3)cc2)cc1,0.487 µM
19,O=C(NCCCO)c1cc(-c2ccccc2)on1,5.32 µM
20,c1ccc(-c2nnc(-c3ccccn3)nc2NCCCN2CCOCC2)cc1,5.94 µM
21,Cc1ccc(Nc2nc(-c3ccccn3)nnc2-c2ccccc2)cn1,9.48 µM
22,O=C(NCCCn1ccnc1)c1cc(-c2ccccc2)on1,5.74 µM

row,SMILES,AC40
1,c1ccc(-c2nnc(-c3ccccn3)nc2NCC2CC2)cc1,3.09 µM
2,c1ccc(-c2nnc(Nc3nc(-c4ccccn4)nnc3-c3ccccc3)s2)cc1,7.75 µM
3,c1ccc(-c2nnc(-c3ccccn3)nc2NCCN2CCOCC2)cc1,7.2 µM
4,c1ccc(-c2nnc(-c3ccccn3)nc2NCC2CCOCC2)cc1,6.43 µM
5,O=C(NCC1CC1)c1cc(-c2ccccc2)on1,7.97 µM
6,O=C(NCCCCO)c1cc(-c2ccccc2)on1,2.08 µM
7,c1ccc(-c2cccc(CNc3nc(-c4ccccn4)nnc3-c3ccccc3)c2)cc1,0.407 µM
8,Cc1ccc(CNc2nc(-c3ccccn3)nnc2-c2ccccc2)cc1C,0.779 µM
9,c1ccc(-c2nnc(-c3ccccn3)nc2Nc2nc3ccccc3s2)cc1,1.26 µM
10,O=C(NCCCN1CCOCC1)c1cc(-c2ccccc2)on1,14.8 µM
11,N#CC1(c2ccccc2)CCN(Cc2ccc(O)c3ncccc23)CC1,> 38 µM (inactive)
12,Oc1ccc(CNC2CCc3ccccc32)c2cccnc12 (configuration not stated),10.3 µM
13,Oc1ccc(CN2CCc3ccccc3C2)c2cccnc12,3.58 µM and 20.4 µM
14,COc1cccc(CNc2nc(-c3ccccn3)nnc2-c2ccccc2)c1,1.08 µM
15,OCCCNc1nc(-c2ccccn2)nnc1-c1ccccc1,12.1 µM
16,OCC1CCN(c2nc(-c3ccccn3)nnc2-c2ccccc2)CC1,13.6 µM
17,Cn1c(-c2ccccc2)cnc1Nc1nc(-c2ccccn2)nnc1-c1ccccc1,8.34 µM
18,c1ccc(CCNc2nc(-c3ccccn3)nnc2-c2ccccc2)cc1,5.72 µM
19,C[C@@H](Nc1nc(-c2ccccn2)nnc1-c1ccccc1)c1ccccc1,1.87 µM
20,Cc1cccc(CNc2nc(-c3ccccn3)nnc2-c2ccccc2)c1,1.83 µM
21,O=C(Nc1cn2ccccc2n1)c1cc(-c2ccccc2)on1,3.04 µM
22,Cc1ccc(CNc2nc(-c3ccccn3)nnc2-c2ccccc2)cc1,1.24 µM
